Experimental data from ChEMBL document CHEMBL4145562, “Bioactivity-Guided Isolation of Potential Antidiabetic and Antihyperlipidemic Compounds from Trigonella stellata” (J Nat Prod, 2018).
The source made the active and inactive calls. The rule behind the calls is not given here.

What was measured:
Type in all cases: cell-based
[1] = molecular target: T1, Peroxisome proliferator-activated receptor alpha (Homo sapiens) (UniProt Q07869); test: Agonist activity at PPARalpha (unknown origin) expressed in human HepG2 cells cotransfected with PPRE X3-tk at 50 ug/ml after 24 hrs by luciferase reporter gene assay relative to control
T1 sequence (whole entry): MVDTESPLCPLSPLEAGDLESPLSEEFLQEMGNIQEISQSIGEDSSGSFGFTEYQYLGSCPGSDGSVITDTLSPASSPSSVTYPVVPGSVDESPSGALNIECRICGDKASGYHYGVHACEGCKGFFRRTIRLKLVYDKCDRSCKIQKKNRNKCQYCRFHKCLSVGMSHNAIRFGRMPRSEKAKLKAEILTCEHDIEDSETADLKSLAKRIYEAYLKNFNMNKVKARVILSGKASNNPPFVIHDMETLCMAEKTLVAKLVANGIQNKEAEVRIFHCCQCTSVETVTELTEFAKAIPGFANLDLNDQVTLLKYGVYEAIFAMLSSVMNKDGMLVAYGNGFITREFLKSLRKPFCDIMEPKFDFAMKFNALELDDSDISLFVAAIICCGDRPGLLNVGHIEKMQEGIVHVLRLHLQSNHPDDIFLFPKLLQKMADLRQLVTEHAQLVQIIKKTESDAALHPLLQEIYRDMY
Procedure, shortened: (§1)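 HepG2 cells grown in DMEM with 10% FBS, penicillin and streptomycin, then electroporated (160 V, single 70 ms pulse) with pSG5-PPARα plus PPRE X3-tk-luc plasmids (25 μg/1.5 mL cell suspension). Cells were plated at 5 × 10^4/well and grown 24 h, then treated for 24 h and lysed. Luciferase activity was reported as fold induction over vehicle control.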

[2] = molecular target: T1, Peroxisome proliferator-activated receptor alpha (Homo sapiens); test: Agonist activity at PPARalpha (unknown origin) expressed in human HepG2 cells cotransfected with PPRE X3-tk at 25 ug/ml after 24 hrs by luciferase reporter gene assay relative to control; procedure, shortened: as §1
[3] = molecular target: T1, Peroxisome proliferator-activated receptor alpha (Homo sapiens); test: Agonist activity at PPARalpha (unknown origin) expressed in human HepG2 cells cotransfected with PPRE X3-tk at 12.5 ug/ml after 24 hrs by luciferase reporter gene assay relative to control; procedure, shortened: as §1
[4] = molecular target: T2, Peroxisome proliferator-activated receptor gamma (Homo sapiens) (UniProt P37231); test: Agonist activity at PPARgamma (unknown origin) expressed in human HepG2 cells cotransfected with PPREaP2-tk at 50 ug/ml after 24 hrs by luciferase reporter gene assay relative to control
T2 sequence (whole entry): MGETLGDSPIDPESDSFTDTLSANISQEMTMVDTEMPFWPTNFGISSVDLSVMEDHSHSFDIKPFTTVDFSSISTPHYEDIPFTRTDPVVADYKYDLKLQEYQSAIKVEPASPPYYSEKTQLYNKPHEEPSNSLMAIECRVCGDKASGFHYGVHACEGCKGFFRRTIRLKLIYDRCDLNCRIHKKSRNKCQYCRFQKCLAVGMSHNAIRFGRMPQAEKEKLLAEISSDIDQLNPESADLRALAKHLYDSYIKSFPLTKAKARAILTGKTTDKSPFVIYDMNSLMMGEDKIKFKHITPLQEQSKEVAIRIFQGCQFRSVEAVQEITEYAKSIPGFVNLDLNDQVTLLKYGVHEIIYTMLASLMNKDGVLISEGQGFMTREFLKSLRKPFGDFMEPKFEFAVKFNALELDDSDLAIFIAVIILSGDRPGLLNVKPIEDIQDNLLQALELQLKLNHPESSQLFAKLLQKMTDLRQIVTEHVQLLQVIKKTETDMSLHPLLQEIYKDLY
Procedure, shortened: (§2)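 Rat PPARγ (pCMV-rPPARγ) was co-electroporated with the pPPREaP2-tk-luc reporter (25 μg/1.5 mL cell suspension; 160 V, one 70 ms pulse) into HepG2 cells kept in DMEM/10% FBS with antibiotics. Cells were seeded at 5 × 10^4/well for 24 h, then exposed to samples for 24 h. Luciferase was read in lysates and expressed as fold induction relative to vehicle.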

[5] = molecular target: T2, Peroxisome proliferator-activated receptor gamma (Homo sapiens); test: Agonist activity at PPARgamma (unknown origin) expressed in human HepG2 cells cotransfected with PPREaP2-tk at 25 ug/ml after 24 hrs by luciferase reporter gene assay relative to control; procedure, shortened: as §2
[6] = molecular target: T2, Peroxisome proliferator-activated receptor gamma (Homo sapiens); test: Agonist activity at PPARgamma (unknown origin) expressed in human HepG2 cells cotransfected with PPREaP2-tk at 12.5 ug/ml after 24 hrs by luciferase reporter gene assay relative to control; procedure, shortened: as §2
[7] = molecular target: T1, Peroxisome proliferator-activated receptor alpha (Homo sapiens); test: Agonist activity at PPARalpha (unknown origin) expressed in human HepG2 cells cotransfected with PPRE X3-tk at 1.45 ug/ml after 24 hrs by luciferase reporter gene assay relative to control; procedure, shortened: as §1

Row | Activity [1] | Activity [2] | Activity [3] | fold change (FC) [4] | fold change (FC) [5] | fold change (FC) [6] | fold change (FC) [1] | fold change (FC) [2] | fold change (FC) [3] | Activity [4] | Activity [5] | Activity [6] | fold change (FC) [7] | Structure (SMILES)
1 | inactive | inactive | inactive | 1.79 | 1.36 | 1.22 | – | – | – | – | – | – | – | C[C@@H]1O[C@@H](O[C@H]2[C@H](O[C@H]3[C@H](O[C@H]4CC[C@@]5(C)[C@@H](CC[C@]6(C)[C@@H]5CC=C5[C@@H]7CC(C)(C)C[C@@H](O)[C@]7(C)CC[C@]56C)[C@@]4(C)CO)O[C@H](C(=O)O)[C@@H](O)[C@@H]3O)O[C@H](CO)[C@H](O)[C@@H]2O)[C@H](O)[C@H](O)[C@H]1O
2 | – | – | – | – | – | – | 2.25 | 1.88 | 1.29 | inactive | inactive | inactive | – | COc1ccc2c(c1)OC[C@H](c1ccc(O)cc1O)[C@H]2O
3 | – | – | – | 1.74 | 1.36 | 1.22 | 1.67 | 1.32 | 1.14 | – | – | – | – | COc1ccc2c(c1)OC[C@@H](c1ccc(O[C@@H]3O[C@H](CO)[C@@H](O)[C@H](O)[C@H]3O)cc1O)[C@@H]2O
4 | inactive | inactive | inactive | 1.35 | 0.9 | 1 | – | – | – | – | – | – | – | O=C(O)c1ccc(O)cc1
5 | inactive | inactive | inactive | – | – | – | – | – | – | inactive | inactive | inactive | – | O=C(O)CCc1ccccc1O[C@@H]1O[C@H](CO)[C@@H](O)[C@H](O)[C@H]1O
6 | inactive | – | – | – | – | – | – | 2 | 1.93 | inactive | inactive | inactive | – | COc1ccc2c(c1)OC(OC)C(c1ccc(O)cc1O)[C@H]2O (single isomer, unassigned)
7 | – | – | – | – | – | – | – | – | – | – | – | – | 2.2 | CC(C)(Oc1ccc(C2CC2(Cl)Cl)cc1)C(=O)O (centres undefined)
8 | inactive | inactive | inactive | – | – | – | – | – | – | inactive | inactive | inactive | – | C[C@@H]1O[C@@H](Oc2cc(O)c3c(=O)c(O[C@@H]4O[C@@H](C)[C@H](O)[C@@H](O)[C@H]4O)c(-c4ccc(O)c(O)c4)oc3c2)[C@H](O)[C@H](O)[C@H]1O
9 | inactive | inactive | inactive | – | – | – | – | – | – | inactive | inactive | inactive | – | O=c1cc(-c2ccc(O)cc2)oc2cc(O)ccc12
